From ChEMBL document CHEMBL3853330, “Exploring the N-Terminal Region of C-X-C Motif Chemokine 12 (CXCL12): Identification of Plasma-Stable Cyclic Peptides As Novel, Potent C-X-C Chemokine Receptor Type 4 (CXCR4) Antagonists” (J Med Chem, 2016)
Each block holds one compound with its values, some of them ahead of it. The source made the active and inactive calls. The calls are words filed in the database; no cut-off is given here. Positions of bridges follow the written chain, without caps; N, C: chain ends. Residues, ends and D or L forms follow the SMILES beside them.

Columns and labels:
[1] = molecular target: T1, C-X-C chemokine receptor type 4 (Homo sapiens, UniProt P61073); assay: Inhibition of PE-conjugated-12G5 anti-CXCR4 antibody binding to CXCR4 in human CEM-CCRF cells preincubated for 30 mins followed by antibody addition by FACS Canto II cytofluorometric analysis; assay type: cell-based
[2] = molecular target: T1, C-X-C chemokine receptor type 4; assay: Inhibition of 12G5 anti-CXCR4 antibody binding to CXCR4 in human HT29 cells preincubated for 30 mins followed by antibody addition by FACS Canto II cytofluorometric analysis; assay type: cell-based, HT-29
[3] = Metabolic stability in human plasma assessed as compound degradation after 60 mins by ESI-RP-HPLC analysis; assay type: ADME, cell-free; conditions: read-out: Drug degradation
How it was run: (§1)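 Peptide (1 mg/mL in water) was mixed 1:1 with prewarmed (37 °C) human plasma diluted to 50% in water. Aliquots were taken at 0, 30, 60, 120 and 180 min and quenched with 1% TFA in acetonitrile. After centrifugation, supernatants were run on C18 HPLC-ESI-MS with a 10–90% ACN gradient (0.1% TFA) over 20 min. Relative levels came from A230 peak integration.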

[4] = molecular target: T1, C-X-C chemokine receptor type 4; assay: Inhibition of CXCR4 in human serum starved CEM cells assessed as suppression of CXCL12-dependent ERK phosphorylation at 0.001 to 0.1 uM after 2 to 20 mins in presence of CXCL12 by H/E staining based microscopic analysis; assay type: cell-based; conditions: CCRF-CEM, in the assay text read “immunoblotting” for “H/E staining based microscopic analysis”
How it was run: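 Serum-starved CEM cells were stimulated with CXCL12 (100 ng/mL) in the presence of peptide. Lysates were made in Hepes pH 7.5/Triton X-100 buffer with protease and phosphatase inhibitors and immunoblotted for p-ERK and ERK2. Induction is the ratio of p-ERK with CXCL12 to p-ERK under serum-free conditions.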

[5] = molecular target: T1, C-X-C chemokine receptor type 4; assay: Inhibition of GFP-tagged CXCR4 (unknown origin) internalization expressed in human HCT116 cells assessed as reduction in vesicle size at 0.1 uM pre-incubated for 45 mins followed by CXCL12 addition measured after 45 mins by alpha-tubulin/alexa fluor594/DAPI staining based confocal microscopic analysis; assay type: cell-based; conditions: HCT-116
How it was run: (§2)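 HCT116 cells were stably transfected with GFP-CXCR4, grown 1 day on coverslips in DMEM/10% FBS, then equilibrated in DMEM with 0.5% BSA. Cells got peptide (0.1 μM) for 45 min at 37 °C, then CXCL12 for 45 min at 37 °C. They were fixed in 4% formaldehyde, permeabilized with 0.1% Triton, and stained for α-tubulin (Alexa Fluor 594) and DAPI. Confocal microscopy assessed membrane fluorescence and intracellular vesicles.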

[6] = Drug metabolism in human plasma assessed as cyclic pentapeptide cyclo[Cys-Arg-Phe-Phe-Cys] metabolite formation after 120 mins by ESI-RP-HPLC analysis; assay type: ADME, cell-free; conditions: 2 h; how it was run: as §1
[7] = molecular target: T1, C-X-C chemokine receptor type 4; assay: Antagonist activity at CXCR4 in human HT29 cells assessed as suppression of CXCL12 dependent cell migration at 0.0001 to 10 uM in presence of CXCL12 by H/E staining based microscopic analysis; conditions: HT-29
How it was run: (§3)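 Transwell migration assay: inserts with 5 μm pores for CEM cells and 8 μm pores for HT29 cells, membranes precoated with human collagen type I/III and fibronectin (20 μg/mL each). 2 × 10^5 cells went in the upper chamber in medium with 1% BSA plus peptide, and 100 ng/mL CXCL12 in the lower chamber, for 18 h. Migrated cells were H&E-stained and counted in 10 fields. Migration index was taken against BSA-only medium.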

[8] = molecular target: T1, C-X-C chemokine receptor type 4; assay: Inhibition of CXCR4 in human CEM cells assessed as suppression of CXCL12-dependent cell migration after 18 hrs in presence of CXCL12 by H/E staining based microscopic analysis; conditions: CCRF-CEM; how it was run: as §3
[9] = molecular target: T1, C-X-C chemokine receptor type 4; assay: Inhibition of GFP-tagged CXCR4 (unknown origin) internalization expressed in human HCT116 cells at 0.1 uM pre-incubated for 45 mins followed by CXCL12 addition measured after 45 mins by alpha-tubulin/alexa fluor594/DAPI staining based confocal microscopic analysis; assay type: cell-based; conditions: HCT-116; how it was run: as §2
[10] = Drug metabolism in human plasma after 30 mins by ESI-RP-HPLC analysis; assay type: ADME, cell-free; conditions: read-out: Drug metabolism
[11] = Metabolic stability in human plasma after 180 mins by ESI-RP-HPLC analysis; assay type: ADME, cell-free; conditions: 3 h; how it was run: as §1
[12] = Drug level in human plasma treated with (4R,7S,10S,13S,16R)-16-amino-7,10-dibenzyl-13-(3-guanidinopropyl)-6,9,12,15-tetraoxo-1,2-dithia-5,8,11,14-tetraazacycloheptadecane-4-carboxylic acid after 2 hrs by ESI-RP-HPLC analysis; assay type: ADME; how it was run: as §1

T1 sequence (P61073 whole entry): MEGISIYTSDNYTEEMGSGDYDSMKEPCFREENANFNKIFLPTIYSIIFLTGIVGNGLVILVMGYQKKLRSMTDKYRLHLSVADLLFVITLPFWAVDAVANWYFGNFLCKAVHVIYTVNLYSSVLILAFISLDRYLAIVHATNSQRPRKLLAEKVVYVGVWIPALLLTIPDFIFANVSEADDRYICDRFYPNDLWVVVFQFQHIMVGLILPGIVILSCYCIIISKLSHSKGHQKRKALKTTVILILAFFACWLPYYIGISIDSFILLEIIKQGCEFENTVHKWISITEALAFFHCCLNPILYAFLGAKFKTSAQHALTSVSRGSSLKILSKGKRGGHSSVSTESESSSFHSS

IC50 [2]: 5.2 µM | metabolised at 1 h [3]: 50% | inhibition [4]: Active | inhibition [5]: Active | Drug metabolism [6]: Metabolite_Detected | inhibition [7]: Active | IC50 [1]: 6.2 µM | inhibition [8]: Active | inhibition [9]: Active | metabolised at 0.5 h [10]: 30%
SMILES: C[C@H](NC(=O)[C@@H](N)CCCNC(=N)N)C(=O)N[C@H]1CSSC[C@@H](C(=O)O)NC(=O)[C@H](Cc2ccccc2)NC(=O)[C@H](Cc2ccccc2)NC(=O)[C@H](CCCNC(=N)N)NC1=O (H-RACRFFC-OH; disulfide 3-7)

IC50 [1]: > 10 µM
SMILES: CC(=O)N[C@@H](CCCNC(=N)N)C(=O)N[C@@H](C)C(=O)N[C@H]1CSSC[C@@H](C(=O)O)NC(=O)[C@H](Cc2ccccc2)NC(=O)[C@H](Cc2ccccc2)NC(=O)[C@@H](CCCNC(=N)N)NC1=O

IC50 [1]: > 10 µM
SMILES: CC(=O)N[C@@H](CCCNC(=N)N)C(=O)N[C@@H](C)C(=O)N[C@H]1CSSC[C@@H](C(=O)O)NC(=O)[C@H](Cc2ccccc2)NC(=O)[C@@H](Cc2ccccc2)NC(=O)[C@H](CCCNC(=N)N)NC1=O

Stability [11]: Stable | IC50 [1]: 0.131 µM
SMILES: CC(=O)N[C@@H](CCCNC(=N)N)C(=O)N[C@@H](C)C(=O)N[C@H]1CSSC[C@@H](C(=O)O)NC(=O)[C@H](Cc2ccccc2)NC(=O)[C@H](Cc2ccccc2)NC(=O)[C@H](CCCNC(=N)N)NC1=O

IC50 [1]: 1.23 µM
SMILES: CC(=O)N[C@@H](CCCNC(=N)N)C(=O)N[C@@H](C)C(=O)N[C@H]1CSSC[C@@H](C(N)=O)NC(=O)[C@H](Cc2ccccc2)NC(=O)[C@H](Cc2ccccc2)NC(=O)[C@H](CCCNC(=N)N)NC1=O (Ac-RACRFFC-NH2; disulfide 3-7)

IC50 [1]: > 10 µM
SMILES: CC(=O)N[C@@H](CCCNC(=N)N)C(=O)N[C@@H](C)C(=O)N[C@@H]1CSSC[C@@H](C(=O)O)NC(=O)[C@H](Cc2ccccc2)NC(=O)[C@H](C)NC(=O)[C@H](CCCNC(=N)N)NC1=O

IC50 [1]: 5.9 µM
SMILES: C[C@H](NC(=O)[C@@H](N)CCCNC(=N)N)C(=O)N[C@H]1CSSC[C@@H](C(N)=O)NC(=O)[C@H](Cc2ccccc2)NC(=O)[C@H](Cc2ccccc2)NC(=O)[C@H](CCCNC(=N)N)NC1=O (H-RACRFFC-NH2; disulfide 3-7)

Drug uptake [12]: Active
SMILES: N=C(N)NCCC[C@@H]1NC(=O)[C@@H](N)CSSC[C@@H](C(=O)O)NC(=O)[C@H](Cc2ccccc2)NC(=O)[C@H](Cc2ccccc2)NC1=O (H-CRFFC-OH; disulfide 1-5)

IC50 [2]: 0.064 µM | Stability [11]: Stable | inhibition [4]: Active | inhibition [5]: Active | inhibition [7]: Active | IC50 [1]: 0.053 µM | inhibition [8]: Active | inhibition [9]: Active
SMILES: CC(=O)N[C@@H](CCCNC(=N)N)C(=O)N[C@@H](C)C(=O)N[C@@H]1CSSC[C@@H](C(=O)O)NC(=O)[C@H](Cc2ccccc2)NC(=O)[C@H](Cc2ccccc2)NC(=O)[C@H](CCCNC(=N)N)NC1=O

Second part, the compound before the results:

SMILES: CC(=O)N[C@H](CCCNC(=N)N)C(=O)N[C@@H](C)C(=O)N[C@H]1CSSC[C@@H](C(=O)O)NC(=O)[C@H](Cc2ccccc2)NC(=O)[C@H](Cc2ccccc2)NC(=O)[C@H](CCCNC(=N)N)NC1=O
IC50 [1]: > 10 µM

SMILES: CC(=O)N[C@@H](C)C(=O)N[C@@H](C)C(=O)N[C@@H]1CSSC[C@@H](C(=O)O)NC(=O)[C@H](Cc2ccccc2)NC(=O)[C@H](Cc2ccccc2)NC(=O)[C@H](CCCNC(=N)N)NC1=O
IC50 [1]: > 10 µM

SMILES: CC(=O)N[C@@H](CCCNC(=N)N)C(=O)N[C@@H](C)C(=O)N[C@H]1CSSC[C@H](C(=O)O)NC(=O)[C@H](Cc2ccccc2)NC(=O)[C@H](Cc2ccccc2)NC(=O)[C@H](CCCNC(=N)N)NC1=O
IC50 [1]: 5.9 µM

SMILES: CC(=O)N[C@@H](CCCNC(=N)N)C(=O)N[C@@H](C)C(=O)N[C@@H]1CSSC[C@@H](C(=O)O)NC(=O)[C@H](C)NC(=O)[C@H](Cc2ccccc2)NC(=O)[C@H](CCCNC(=N)N)NC1=O
IC50 [1]: > 10 µM

SMILES: CC(=O)N[C@@H](CCCNC(=N)N)C(=O)N[C@@H](C)C(=O)N[C@@H]1CSSC[C@@H](C(=O)O)NC(=O)[C@H](Cc2ccccc2)NC(=O)[C@H](Cc2ccccc2)NC(=O)[C@H](C)NC1=O
IC50 [1]: > 10 µM

SMILES: CC(=O)N[C@@H](CCCNC(=N)N)C(=O)N[C@@H](C)C(=O)N[C@H]1CSSC[C@@H](C(=O)O)NC(=O)[C@@H](Cc2ccccc2)NC(=O)[C@H](Cc2ccccc2)NC(=O)[C@H](CCCNC(=N)N)NC1=O
IC50 [1]: > 10 µM

SMILES: CC(=O)N[C@@H](CCCNC(=N)N)C(=O)N[C@H](C)C(=O)N[C@H]1CSSC[C@@H](C(=O)O)NC(=O)[C@H](Cc2ccccc2)NC(=O)[C@H](Cc2ccccc2)NC(=O)[C@H](CCCNC(=N)N)NC1=O
IC50 [1]: > 10 µM
